PKD1 inh: inhibitors of human PKD1 kinase, biochemical, fluorescence polarization. PKD1 kinase fluorescence polarization assay. inhibition, % (concentration not given with the values). 200,000 compounds, 0.056% hits; in the data active means inhibition above about 50%
MDM2 E3 inh: MDM2-luciferase reporter signal enhancers, primary screen, MDM2 E3 ligase inhibitor project, cell-based, luminescence, 1536-well. E3 ubiquitin-protein ligase Mdm2 (Homo sapiens), Q00987. cell-based MDM2 ubiquitination luciferase reporter, 2 h; 0 = plate control, 100 = twice control, blank-subtracted. signal enhancement, % at 5 µM. 210,000 compounds, 0.11% hits;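 active means signal enhancement of 30% or more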;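 further: luminescence tracks abundance of the self-degrading MDM2-luciferase fusion protein; higher signal means inhibition of MDM2 E3 ligase activity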
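System: stable MDM2–luciferase fusion reporter cells / Input: 2000 cells seeded into each well / Schedule: 4 h settle plus 2 h compound, 37 °C / Compound: single-point 5 µM / Buffer or medium: cells held in DMEM / Benchmarks: control and blank well means / Evaluation: percent signal gain over controls, blank-subtracted / Measured by: luciferase luminescence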
Cl transport mod: KCC2 cotransporter modulators, thallium flux, primary screen, cell-based, HEK293 KCC2, FluoZin-2 fluorescence, MLSMR. Solute carrier family 12 member 5 (Homo sapiens), Q9H2X9. KCC2 cells, thallium flux FluoZin-2 fluorescence. B-score of Tl+ flux slope (higher = more flux/activation; lower = inhibition) at 10 µM. 190,000 compounds, 2.2% hits. AID 1456, 2008;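 active means thallium flux slope and its plate-corrected score both differing from the plate sample mean at a set confidence after two filtering rounds, in either direction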;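 further: slope of fluorescence scaled to starting intensity during 10 to 20 s after thallium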
p97 inhibitor: inhibitors of human p97 ATPase, primary screen, biochemical; inhibition, % at 8 µM; recombinant p97 ATPase, Kinase-Glo ATP luminescence, 3 h; Transitional endoplasmic reticulum ATPase (Homo sapiens), P55072; 220,000 compounds, 0.42% hits; AID 1481, 2009; in the data active means inhibition above about 15%
ROMK mod: ROMK potassium channel modulators, primary screen, cell-based, thallium flux, MLSMR library. 130,000 compounds, 2% hits. B-score at 10 µM. ATP-sensitive inward rectifier potassium channel 1 (Homo sapiens), P48048. AID 1918, 2009. Tet-inducible ROMK, thallium flux fluorescence; actives lie on both sides;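 active means signal ratio slope over the read window, or its plate-corrected B-score, at least 3 SD from the plate mean, either direction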;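 further: B-score of the F/F0 ratio slope over 7 to 12 s after thallium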
Redox H2O2 prof: compounds producing H2O2 with reducing agent – biochemical, NIH compound library profiling, artefact control for MLSCN library redox annotation, primary screen; DTT-dependent redox cycling H2O2, phenol red/HRP absorbance; 100% = 100 µM peroxide control, 0% = buffer; activation, % at 10 µM; 200,000 compounds, 0.03% hits; AID 878, 2007;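 active means activation of at least 50% relative to the plate's high and low controls in the primary single-dose screen; inactive means activation below 50%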;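 further: compound incubated with DTT at 0.8 mM final as the reducing agent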
p97 inh conf: p97 ATPase inhibitors, retest, confirmation, biochemical; shares compounds with p97 inhibitor; 760 compounds, 44% hits; recombinant p97 ATPase, Kinase-Glo ATP luminescence; AID 1517, 2009; inhibition, % at 8 µM;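 active means percent inhibition of p97 ATPase above a set limit, the primary screen's mean plus 3 SD, cut at about 15% in these data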
ROMK retest: ROMK channel modulator hit retest, confirmation, cell-based, thallium flux, duplicate, resupplied hits | fluorescence ratio; hits give low values | normalized thallium flux (F/F0 slope) at 10 µM | AID 1917, 2009 | 3,000 compounds, 54% hits | shares compounds with ROMK mod;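 active means Flux at 10 µM at least 3 SD below or above vehicle control mean in one or both replicates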
Large screens that a line does not name were inactive (follow-up assays come after a bar, where shown). Compounds with a hit are over-represented: about 3.4% of the library has one in this group of screens.

COCCCNC(=O)c1c(NC(=O)c2ccco2)n(Cc2ccccc2)c2nc3ccccc3nc12	p97 inhibitor 24 (no result: Cl transport mod, ROMK mod) | p97 inh conf inactive
O=C(NCCO)c1nsnc1NCCCl	none
COc1ccc(Cn2c(N)c(C(=O)NCc3ccco3)c3nc4ccccc4nc32)cc1OC	p97 inhibitor 32 | p97 inh conf inactive
Nc1ccccc1-[n+]1c(-c2ccccc2)cc(-c2ccccc2)cc1-c1ccccc1	p97 inhibitor 16 (no result: PKD1 inh, ROMK mod, Redox H2O2 prof) | p97 inh conf inactive | ROMK retest 0.062
CN1CCN(C(=O)Cc2ccccc2)CC1	none (no result: PKD1 inh, ROMK mod, Redox H2O2 prof)
c1ccc2c(c1)Sc1ccccc1N2CC1CN2CCC1CC2 (configuration not stated)	p97 inhibitor 18 (no result: PKD1 inh, ROMK mod, Redox H2O2 prof) | p97 inh conf 15 | ROMK retest 0.04
CC(=O)N1N=C2C3CCN(CC3)C2C1c1ccc(C)cc1 (configuration not stated)	none (no result: MDM2 E3 inh)
COCCNC(=O)c1c(NC(=O)c2ccc(Br)o2)n(Cc2ccccc2)c2nc3ccccc3nc12	none
Cc1ccc(S(=O)(=O)N(C)C/N=C(\N)N[N+](=O)[O-])cc1	p97 inhibitor 15 | p97 inh conf inactive
N#CC(C#N)=NNc1ccc(S(N)(=O)=O)cc1	p97 inhibitor 23 (no result: PKD1 inh, MDM2 E3 inh, ROMK mod, Redox H2O2 prof) | p97 inh conf 25
Nc1ccnn1C1CCNCC1	none (no result: Cl transport mod)
CCOC(=O)C(C)(CC)NC(=O)CSP(=S)(OCC)OCC (configuration not stated)	none
C[C@H]1CCC[C@H](O)CCCCCc2cc(O)cc(O)c2C(=O)O1	none
CCOC(=O)c1c(NS(=O)(=O)c2ccccc2)n(CCCOC)c2nc3ccccc3nc12	p97 inhibitor 45 | p97 inh conf 17
CC1CCC[C@H](O)CCCCCc2cc(O)cc(O)c2C(=O)O1 (some centres not stated)	p97 inhibitor 17 (no result: MDM2 E3 inh, ROMK mod) | p97 inh conf 25
CC(=O)N1N=C2C3CCN(CC3)C2C1c1cccc2ccccc12 (configuration not stated)	p97 inhibitor 16 (no result: MDM2 E3 inh) | p97 inh conf inactive
COc1ccc(-c2cc(-c3ccccc3)[n+](C)c(-c3ccccc3)c2)cc1	none
O=C1NC(=O)N(Cc2ccco2)C(=O)/C1=C/C=C/c1ccco1	p97 inhibitor 31 (no result: PKD1 inh, MDM2 E3 inh, ROMK mod, Redox H2O2 prof) | p97 inh conf inactive
CN1C(=O)C(=Cc2ccc(N3CCOCC3)o2)C(=O)N(C)C1=S	p97 inhibitor 19 (no result: Cl transport mod, ROMK mod) | p97 inh conf inactive
CCCCNC(=O)c1c(N)n(CCCOC)c2nc3ccccc3nc12	p97 inhibitor 22 (no result: ROMK mod) | p97 inh conf inactive
CN1CCC(n2nccc2N)CC1	p97 inhibitor 15 (no result: Cl transport mod, ROMK mod) | p97 inh conf inactive
c1ccc(-c2[nH]c[n+](CC3CO3)c2-c2ccccc2)cc1 (configuration not stated)	none (no result: ROMK mod)
CCOc1ccccc1-n1c(O)c(C=NCCCN(CC)CC)c(=O)[nH]c1=O	none (no result: ROMK mod)
O=C1NC(=O)N(Cc2ccccc2)C(=O)/C1=C\C=C\c1ccco1	none
CC1CC(C)CN(CC(=O)c2ccc(OC(F)F)cc2)C1 (configuration not stated)	none (no result: ROMK mod)
CN1C(=O)/C(=C\c2ccc(N3CCCCC3)o2)C(=O)NC1=S	none (no result: Cl transport mod, ROMK mod)
C[C@]12CC[C@@H]3c4ccc(O)c(O)c4CC[C@H]3[C@@H]1CC[C@@H]2O	p97 inhibitor 23 (no result: PKD1 inh, MDM2 E3 inh, ROMK mod, Redox H2O2 prof) | p97 inh conf inactive

Assay outcomes from PubChem.
